{
  "source": "ChEMBL document CHEMBL1135442",
  "about": "“6-Chloropyridazin-3-yl derivatives active as nicotinic agents: synthesis, binding, and modeling studies” (J Med Chem, 2002)",
  "data": [
    {"experiment": "Inhibition of [3H]cytisine binding to rat cerebral cortical membrane neuronal Nicotinic acetylcholine receptor", "method_in_brief": "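Rat cerebral cortical membranes, thawed, washed, resuspended in Tris-HCl 50 mM buffer with NaCl 120, KCl 5, MgCl2 1, CaCl2 2.5 mM (pH 7.4 at 4 °C), centrifuged 45000g 20 min. 150-200 µg protein incubated with 0.7 nM [3H]-(-)-cytisine and varied test concentrations, 75 min at 4 °C, triplicate. Nonspecific binding defined with 10 µM (-)-nicotine. Ki values reported.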", "units": {"Ki": "nM"}, "values": [
      {"smiles": "CN1CCCN(c2ccc(Cl)nn2)CC1", "Ki": 220},
      {"smiles": "C[N+]1(C)CCCN(c2ccc(Cl)nn2)CC1", "Ki": 120},
      {"smiles": "CN1CCN(c2ccc(Cl)nn2)CC1", "Ki": 14},
      {"smiles": "C[N+]1(C)C2CCC1CN(c1ccc(Cl)nn1)C2", "Ki": 2.3},
      {"smiles": "Clc1ccc(N2CCCNCC2)nn1", "Ki": 1.5},
      {"smiles": "Clc1ccc(N2CCNCC2)nn1", "Ki": 32},
      {"smiles": "CN1C2CCC1CN(c1ccc(Cl)nn1)C2", "Ki": 39},
      {"smiles": "Clc1ccc(N2CC3CCC(C2)N3)nn1", "Ki": 4.1}
    ]}
  ]
}
